This is a sample that favours compounds with a hit; in the whole collection about 2.4% have one here.
LGR2 inh = inhibitors of bursicon-induced Drosophila LGR2 receptor cAMP signaling. hit rate 0.35% among 380,000. inhibition, % at 9.99 µM. HEK293 LGR2, CRE-luciferase, bursicon-stimulated, 4 h;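 active = drop in luminescence signal, shown as inhibition above about 50% in the replicate tests, limit read from the data, passing the limit was not always enough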;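 note: agonist challenge used bursicon conditioned medium at about half maximal strength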
EWS-Fli inh = blocks EWS/Fli oncoprotein-driven transcription | A673 NR0B1-luciferase reporter, viability-normalised | inhibition, % at 12.6 µM | hit rate 0.67% among 350,000 | AID 651661;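 active = mean inhibition of at least 50% after viability correction, with every replicate also passing that limit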;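 note: firefly luciferase signal divided by Alamar Blue viability fluorescence both relative to DMSO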
E-sel inducer = E-selectin induction on HUVECs; AID 686992; activation, % at 7.58 µM; hit rate 0.37% among 260,000; P16581; HUVEC E-selectin immunofluorescence imaging; normalized: neutral wells 0, TNF-alpha wells 100;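 active = mean E-selectin-positive cell signal at least 10% of the positive control, reached in at least 60% of replicates, without over 20% cell loss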
Target sequence (P16581 whole entry, looked up): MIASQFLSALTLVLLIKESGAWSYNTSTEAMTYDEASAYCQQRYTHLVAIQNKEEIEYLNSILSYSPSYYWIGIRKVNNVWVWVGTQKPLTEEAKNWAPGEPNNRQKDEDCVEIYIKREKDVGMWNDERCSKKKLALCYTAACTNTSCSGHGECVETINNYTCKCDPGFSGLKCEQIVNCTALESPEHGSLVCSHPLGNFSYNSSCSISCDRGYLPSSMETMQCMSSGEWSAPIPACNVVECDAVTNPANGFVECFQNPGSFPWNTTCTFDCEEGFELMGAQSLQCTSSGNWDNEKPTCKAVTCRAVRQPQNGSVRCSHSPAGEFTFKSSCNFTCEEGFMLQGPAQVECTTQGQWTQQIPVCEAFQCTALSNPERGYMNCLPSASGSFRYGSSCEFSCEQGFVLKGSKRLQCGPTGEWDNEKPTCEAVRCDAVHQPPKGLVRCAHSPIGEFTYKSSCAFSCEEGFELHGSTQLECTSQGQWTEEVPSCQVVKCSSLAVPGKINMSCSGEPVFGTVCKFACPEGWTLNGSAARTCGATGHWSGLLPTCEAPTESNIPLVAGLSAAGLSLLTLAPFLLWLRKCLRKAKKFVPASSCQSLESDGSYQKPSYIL
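Assay system: HUVEC primary endothelial cells. Input: 3,000 HUVEC seeded per well. Doses: one compound dose added by pin transfer. Read-out basis: % PE-positive cells. Benchmarks: TNF-alpha high, DMSO low. Detection: immunofluorescence imaging. Buffer or medium: EGM-2, gelatin.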
rRNA inh HTS = selective bacterial rRNA inhibition in E. coli | GFP signal change (wild-type ribosome), % (concentration not given with the values) | hit rate 1.6% among 350,000 | E. coli WT GFP vs humanized-ribosome RFP mutants, fluorescence, 24 h; stronger effect = lower value; DMSO median 0, no signal -100;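 active = significant combined selectivity score with lowered wild-type GFP, culture density cut under 30%, mutant RFP and density less affected; inactive = any of these conditions unmet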
Hits are given with their value; n = inactive; x = no result shown.

SMILES | LGR2 inh | EWS-Fli inh | E-sel inducer | rRNA inh HTS
Cc1cc(C(=O)Nc2sc3c(c2C#N)CCCC3)no1 | n | n | x | -31
C[C@@H]1CCCCO[C@@H](CN(C)C(=O)c2ccccc2)[C@H](C)CN([C@H](C)CO)C(=O)c2cc(NC(=O)Nc3cccc4ccccc34)ccc2O1 | n | n | n | n
CN(C)C(=O)C[C@@H]1CC[C@H]2[C@@H](COC[C@@H](O)CN2C(=O)C2CCOCC2)O1 | n | n | n | n
CCC/C(=C1/c2ccccc2C(=O)N1c1ccccc1)c1c(C)noc1C | n | n | n | -25.1
CCN(CC)c1ccc(/C=N/NC(=O)Cc2ccc(OC)c(OC)c2)cc1 | n | n | 35.8 | n
CC1=C(C(=O)OC2CCCCCCC2)C(c2ccc(O)cc2)NC(=O)N1 (stereo unspecified) | n | n | x | -43.1
CC12CCC3C(CCC4CC(O)CCC43C)C1CC(O)C2 (stereo unspecified) | n | n | n | -28.1
COc1ccc(S(=O)(=O)N2CC[C@@H]3[C@@H](CO)Nc4ccc(-c5cccc(C#N)c5)cc4[C@@H]32)cc1 | n | 54.0 | n | n
CCOC(=O)[C@H]1[C@@H]2C(=O)N3CCC[C@H]3[C@H](O[Si](C(C)C)(C(C)C)C(C)C)[C@H]2C=C2CCN(S(=O)(=O)c3ccc(C)cc3)C[C@H]21 | x | n | x | x
O=C1NC(=S)NC1=Cc1ccc(Cl)cc1Cl | n | n | n | -25
Cc1c(O)nc2ccccn2c1=O | n | n | 71.3 | n
C[C@H]1CN([C@@H](C)CO)C(=O)c2cc(-c3ccccc3)cnc2O[C@@H]1CN(C)Cc1ccccn1 | n | n | n | n
C/C=C/c1ccc([C@H]2[C@@H](CO)N(C(C)=O)[C@@H]2CNC(=O)NCCC)cc1 | n | x | n | n
COc1ccc(S(=O)(=O)N(C)C[C@H]2Oc3ccc(NS(=O)(=O)c4cccs4)cc3C(=O)N([C@@H](C)CO)C[C@H]2C)cc1 | n | n | n | n
CCCNC(=O)Nc1ccc2c(c1)C(=O)N(C)[C@H]1CC[C@@H](CC(=O)O)O[C@H]1CO2 | n | n | n | n
O=C(O)CCCc1ccc2c(c1)CCc1ccccc1-2 | n | 63 | x | n
O=S(=O)(c1ccccc1)N1C[C@@H]2[C@H](c3ccccc31)[C@H](CO)N2Cc1ccccc1 | n | n | n | -25
CC(C)NC(=O)N(C)C[C@@H]1Oc2ccc(NS(=O)(=O)c3ccc(Cl)cc3)cc2CC(=O)N([C@@H](C)CO)C[C@H]1C | n | n | n | n
CSc1nnc(NC(=O)c2ccc3c(c2)OCO3)s1 | 66.7 | 61.7 | x | n
CCOC(=O)C1=CCN(S(=O)(=O)c2ccc(C)cc2)[C@H]1c1ccccc1Cl | n | n | n | -29
COc1ccc(CN(C)C[C@@H]2Oc3ccc(NC(=O)Nc4ccc(F)cc4)cc3CC(=O)N([C@H](C)CO)C[C@H]2C)cc1 | n | n | 83 | n
COc1cccc(NC(=O)N2C[C@H](O)COC[C@@H]3O[C@H](CC(=O)NCc4ccccc4F)CC[C@H]32)c1 | n | x | n | n
O=S(=O)(Nc1cccc(S(=O)(=O)N2CCCC2)c1)c1cccs1 | x | n | 116 | n
COc1ccccc1CN1C[C@H](C)[C@@H](OC)CN(C)C(=O)c2cc(NC(C)=O)ccc2OC[C@@H]1C | n | n | n | n
Oc1cccc2c(NC(=S)Nc3ccc(SC(F)F)cc3)cccc12 | n | n | x | -41.5
SMILES | LGR2 inh | EWS-Fli inh | E-sel inducer | rRNA inh HTS
Cc1ccc(Cl)cc1N1CCN(C(c2cccnc2)c2nnnn2C2CCCCC2)CC1 (stereo unspecified) | n | x | x | x
CCOC(=O)c1cnc2ccc(OCC)cc2c1N1CCN(C)CC1 | n | x | x | x
O=C(Cc1ccc([N+](=O)[O-])cc1)Nc1cc(C(F)(F)F)cc(C(F)(F)F)c1 | n | n | n | -29
O=C(CNCc1ccc(Cl)cc1)Nc1ccc(C(=O)N2CCCCCC2)cc1 | n | n | x | -29.7
COc1ccc(-c2cc(C(=O)NCc3ccc(C(F)(F)F)cc3)[nH]n2)c(C)c1 | n | n | n | -20
C[C@@H]1CN([C@H](C)CO)S(=O)(=O)c2ccc(C3=CCCC3)cc2O[C@H]1CN(C)C(=O)C1CCC1 | n | n | n | n
CCCC(=O)N(Cc1cc(=O)[nH]c2ccccc12)c1ccc(OC)cc1 | n | n | n | n
CNc1nc(N/N=C/c2ccc([N+](=O)[O-])cc2)nc(Nc2ccccc2)n1 | n | n | n | -40
CCCCCCOc1ccc(/C(C)=N/NC2=NCCN2)cc1[N+](=O)[O-] | n | 59 | n | n
COCC(=O)Nc1ccc2c(c1)OC[C@@H](C)N(C(=O)c1cccnc1)C[C@H](C)[C@H](OC)CN(C)C2=O | n | n | n | n
Cc1noc(C)c1S(=O)(=O)N(C)C[C@@H]1OCCCC[C@@H](C)Oc2ccc(NC(=O)CCCN(C)C)cc2C(=O)N([C@@H](C)CO)C[C@H]1C | n | n | n | n
C[C@H](CO)N1C[C@H](C)[C@H](CN(C)Cc2ccccc2F)Oc2cc(C#CC3CC3)ccc2S1(=O)=O | n | n | n | n
COC(=O)c1cc2oc3ccccc3c2n1Cc1ccccn1 | n | x | x | -44
Cc1cccc(N(Cc2cc(=O)[nH]c3ccccc23)C(=O)CCl)c1 | n | 61 | x | n
NNc1nc2sc3c(c2c(=O)n1Cc1ccccc1)CCC3 | n | n | n | -34
CCCn1c(=N)n(CC(O)COc2ccc(C)cc2)c2ccccc21 (stereo unspecified) | n | n | x | -26.1
CN1CCN(CCCNC(=O)c2ccc(/C=C3\Oc4ccccc4N(Cc4ccccc4F)C3=O)cc2)CC1 | n | n | n | n
O=S(=O)(c1cccs1)N1CCC(CO)(Cc2cccc(F)c2)CC1 | n | n | x | -23
N#C[C@H]1[C@@H](c2ccc(C3=CCCCC3)cc2)[C@H](CO)N1C(=O)c1ccccn1 | 87.8 | n | n | n
CC1=C(SCc2ccccc2)C(=O)c2ccccc2C1=O | n | n | n | n
C[C@H]1CN([C@@H](C)CO)C(=O)c2cc(NC(=O)Nc3ccc(C(F)(F)F)cc3)ccc2O[C@H]1CN(C)S(=O)(=O)c1ccccc1 | n | n | n | n
CC1CC1C(=O)OCC(=O)Nc1ccc(N=Nc2ccccc2)cc1 (stereo unspecified) | n | n | n | -18
C[C@@H]1CN([C@@H](C)CO)C(=O)Cc2cc(NC(=O)Cn3cnnn3)ccc2O[C@H]1CN(C)C(=O)Nc1cccc2ccccc12 | n | x | n | n
CNC(=O)C[C@H]1CC[C@H]2[C@H](COc3ccc(NC(=O)Nc4ccc(F)c(F)c4)cc3C(=O)N2C)O1 | n | n | n | n
CCOc1ccc(S(=O)(=O)NCc2cccnc2)c2ccccc12 | n | n | x | n
SMILES | LGR2 inh | EWS-Fli inh | E-sel inducer | rRNA inh HTS
O=[N+]([O-])c1cc(S(=O)(=O)Oc2ccccc2)ccc1Cl | 68 | n | n | n
COc1ccc(CNS(=O)(=O)c2ccc3c(c2)C(C)(C)C(=O)N3C)cc1 | n | n | 127 | n
C[C@H](CO)N1C[C@H](C)[C@H](CN(C)C(=O)CN(C)C)Oc2cc(-c3ccncc3)ccc2S1(=O)=O | n | n | n | n
COC(=O)C(C)Oc1cc(OC(C)C(=O)OC)c2c(-c3ccccc3)cc(=O)oc2c1 (stereo unspecified) | n | n | n | -24.0
Cc1ccc(S(=O)(=O)N/N=C\c2cn(CC(N)=O)c3ccccc23)cc1C | n | n | n | -22.8
O=C(COC(=O)c1cc(S(=O)(=O)N2CCCCC2)ccc1N1CCOCC1)NCCc1ccc(F)cc1 | n | n | x | -20
